Measurements as given in ChEMBL document CHEMBL2331427, “Synthesis and biological evaluation of thieno [2',3':4,5]pyrimido[1,2-b][1,2,4]triazines and thieno[2,3-d][1,2,4]triazolo[1,5-a]pyrimidines as anti-inflammatory and analgesic agents” (Eur J Med Chem, 2013).

Assays:
Rattus norvegicus [1] = experiment: Antiinflammatory activity in albino rat assessed as inhibition of formalin-induced paw edema at 20 mg/kg, po administered 1 hr prior to formalin challenge measured after 1 hr by plethysmometric analysis relative to control; type: functional
In short: (§1)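 Male albino rats, 180-200 g, five per group. Test compounds given orally at 20 mg/kg; diclofenac Na reference at 20 mg/kg po. After 1 h, 2% formalin (0.1 ml) injected subplantar into left hind paw under light ether anaesthesia. Paw volume read by water plethysmometer at 0, 1, 2 and 4 h. % inhibition of edema increase (Vt−Vo) calculated versus control; mean ± S.E.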

Rattus norvegicus [2] = experiment: Antiinflammatory activity in albino rat assessed as inhibition of formalin-induced paw edema at 20 mg/kg, po administered 1 hr prior to formalin challenge measured after 4 hrs by plethysmometric analysis relative to control; type: functional; in short: as §1
Rattus norvegicus [3] = experiment: Analgesic activity in albino rat assessed as increase in tail withdrawal latency at 20 mg/kg, po after 4 hrs relative to control; type: functional
In short: (§2)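 Male albino rats, 120-150 g, five per group, free access to food and water. Compounds given orally at 20 mg/kg; control group kept, diclofenac Na reference at 20 mg/kg po. Tail withdrawal after immersion in 55 °C water. Reaction time read at 1, 2 and 4 h. Reported as mean ± S.E. and as % increase over basal values. ANOVA with Student-Newman-Keuls, P < 0.05.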

Rattus norvegicus [4] = experiment: Antiinflammatory activity in albino rat assessed as inhibition of formalin-induced paw edema at 20 mg/kg, po qd administered 7 days measured on day 8 post formalin challenge by plethysmometric analysis relative to control; type: functional
In short: (§3)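 Sub-acute model in rats. Compounds given orally at 20 mg/kg daily for 7 consecutive days. 2% formalin (0.1 ml) injected subplantar into left hind paw under light ether anaesthesia 1 h after the day-1 dose, with a second injection on day 3. Paw volume measured plethysmographically on days 1 and 8. Inhibition calculated versus control.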

Rattus norvegicus [5] = experiment: Antiinflammatory activity in po dosed albino rat assessed as inhibition of formalin-induced paw edema administered 1 hr prior to formalin challenge measured after 2 hrs by plethysmometric analysis; type: functional
In short: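 Male albino rats, 180-200 g, groups of five, dosed orally at 5, 10, 20, 40 and 50 mg/kg. After 1 h, 2% formalin (0.1 ml) injected subplantar into left hind paw. Paw edema inhibition measured plethysmometrically 2 h after formalin injection. ED50 derived from these doses.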

Rattus norvegicus [6] = experiment: Antiinflammatory activity in albino rat assessed as inhibition of formalin-induced paw edema at 20 mg/kg, po administered 1 hr prior to formalin challenge measured after 2 hrs by plethysmometric analysis relative to control; type: functional; in short: as §1
[7] = Acute toxicity in po dosed rat assessed as mortality after 24 hrs; type: organism-based; conditions: in vivo, read-out: ALD50
In short: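 Male rats, 180-200 g, groups of five, fasted 24 h before dosing. Compounds given orally at graded doses of 0.1-0.3 g/kg body weight. Mortality at each dose level recorded after 24 h to estimate approximate acute lethal dose (ALD50).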

Rattus norvegicus [8] = experiment: Ulcerogenic activity in albino rat assessed as appearance of hyperemia at 300 mg/kg, po bid administered for 3 days measured after 6 hrs post last dose relative to control; type: toxicity, organism-based; set-up: dose 300 mg/kg, route oral; conditions: in vivo
In short: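 Rats received 300 mg/kg per day orally as two equal doses at 0 and 12 h for three successive days, with water ad libitum. Controls received 1% gum acacia orally. Animals were killed with diethyl ether 6 h after the last dose. Stomachs were removed and inspected grossly for hyperemia and ulceration. Diclofenac Na served as reference.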

Rattus norvegicus [9] = experiment: Analgesic activity in albino rat assessed as increase in tail withdrawal latency at 20 mg/kg, po after 1 hr relative to control; type: functional; in short: as §2
Rattus norvegicus [10] = experiment: Antiinflammatory activity in albino rat assessed as inhibition of formalin-induced paw edema at 20 mg/kg, po qd administered 7 days measured on day 1 post formalin challenge by plethysmometric analysis relative to control; type: functional; in short: as §3
Rattus norvegicus [11] = experiment: Analgesic activity in albino rat assessed as increase in tail withdrawal latency at 20 mg/kg, po after 2 hrs relative to control; type: functional; in short: as §2

| Structure (SMILES) | inhibition in vivo at 20 mg/kg (Rattus norvegicus [1]) [%] | inhibition in vivo at 20 mg/kg (Rattus norvegicus [2]) [%] | Activity (Rattus norvegicus [3]) [%] | inhibition in vivo at 20 mg/kg (Rattus norvegicus [4]) [%] | ED50 (Rattus norvegicus [5]) [mg/kg] | inhibition in vivo at 20 mg/kg (Rattus norvegicus [6]) [%] | LD50 at 24 h [7] [mg/kg] | Activity (Rattus norvegicus [8]) | Activity (Rattus norvegicus [9]) [%] | inhibition in vivo at 20 mg/kg (Rattus norvegicus [10]) [%] | Activity (Rattus norvegicus [11]) [%] |
| --- | --- | --- | --- | --- | --- | --- | --- | --- | --- | --- | --- |
| Cc1sc2nc3[nH]c(=S)[nH]n3c(=O)c2c1C | 42 | 27 | 39 | 40 | 27.5 | 43 | > 300 | 20% | 27 | 47 | 35 |
| Cc1sc2nc3[nH]c(Nc4ccccc4)nn3c(=O)c2c1C | 9 | 25 | 26 | 20 |  | 12 |  |  | 5 | 36 | 17 |
| COc1ccc(NC(=O)Cc2nn3c(=O)c4c(C)c(C)sc4nc3[nH]2)cc1 | 47 | 43 | 42 | 38 | 18.4 | 40 | > 300 | Non-toxic | 14 | 41 | 35 |
| Cc1sc2nc3[nH]c(CC(=O)Nc4ccc(Cl)cc4)nn3c(=O)c2c1C | 33 | 29 | 40 | 38 |  | 28 |  |  | 28 | 36 | 32 |
| Cc1sc2nc3ncc(-c4ccccc4)nn3c(=O)c2c1C | 14 | 34 | 50 | 38 |  | 28 |  |  | 17 | 38 | 34 |
| Cc1nn2c(=O)c3c(C)c(C)sc3nc2[nH]1 | 38 | 52 | 54 | 31 | 23.4 | 43 | > 300 | Non-toxic | 30 | 44 | 40 |
| Cc1sc2nc3ncc(-c4ccc(Cl)cc4)nn3c(=O)c2c1C | 14 | 20 | 23 | 18 |  | 12 |  |  | 6 | 36 | 11 |
| Cc1ccc(Nc2nn3c(=O)c4c(C)c(C)sc4nc3[nH]2)cc1 | 21 | 18 | 44 | 24 |  | 5 |  |  | 23 | 33 | 31 |
